Reference: publication PMC10403215 (Science Advances, 2023)
Values after ≈ are worked out from the molar mass of the structure shown.

Key:
[1] = test system: stationary phase S. aureus Newman cells; experiment: Stationary-phase persister cell killing; format: cell-based, Staphylococcus aureus; settings: 100× or 10× MIC
[2] = test system: S. aureus MRSA strain USA300; experiment: Murine epicutaneous infection model; format: in vivo, BALB/c mice
S. aureus Newman [3] = experiment: MIC, broth microdilution; format: cell-based; settings: Staphylococcus aureus
S. aureus Newman [4] = format: cell-based, Staphylococcus aureus; settings: 40 mM, fig. S4C
[5] = test system: S. aureus RN4220 overexpressing putative target genes; experiment: MIC against strains overexpressing putative target proteins; format: cell-based, Staphylococcus aureus; settings: fig. S4A
S. aureus Newman [6] = experiment: Time-killing assay, exponential culture; format: cell-based, Staphylococcus aureus; settings: control experiment
Method in brief: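 Newman grown in LB at 37°C with shaking to OD600 0.4–0.6, then diluted to 1 × 10⁶ CFU/ml in LB containing various concentrations of test compound, with vancomycin as comparator. Incubated at 37°C with shaking. Serial dilutions plated on LB agar at set time points for CFU/ml. Duplicate, three independent experiments.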

[7] = test system: MRSA USA300 preformed biofilm; experiment: Preformed biofilm eradication, crystal violet; format: cell-based, Staphylococcus aureus; settings: control
Method in brief: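 Eradication of preformed USA300 biofilms by test compound was quantified by crystal violet staining after washing. Three independent experiments, triplicate runs per concentration.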

S. aureus USA300 = experiment: Transmission electron microscopy of cell structure; format: cell-based, Staphylococcus aureus; settings: 0.5× MIC, cell lysis within 4 hours
[8] = test system: S. aureus MRSA strain USA300; experiment: MIC, broth microdilution; format: cell-based; settings: Staphylococcus aureus
Method in brief: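 CLSI M07-A10 broth microdilution with twofold serial dilutions of test compound in MH broth. Inoculum was cells grown in MH broth at 37°C with shaking to OD600 0.4–0.6, diluted to ~1 × 10⁵ CFU/ml final. Run in duplicate, three independent experiments.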

For `O=C(O)c1cn(C2CC2)c2cc(N3CCNCC3)c(F)cc2c1=O` [Cipro, ciprofloxacin], the tolerance of persisters [1] was “high level of tolerance”.
For `COc1cccc(OC)c1C(=O)N[C@@H]1C(=O)N2[C@@H]1SC(C)(C)[C@@H]2C(=O)O` [Met, methicillin], the “killing effect compared to the vehicle control” value ([2]; 3 mg kg^−1) was “no significant killing effect”.
For `CC1(C)S[C@@H]2[C@H](NC(=O)Cc3ccccc3)C(=O)N2[C@H]1C(=O)O` [Pen, penicillin G], the tolerance of persisters [1] was “high level of tolerance”, the MIC (S. aureus Newman [3]) was 0.125 µg/mL (≈ 0.374 µM) and the “effect of sole addition of lysine or UDP-GlcNAc on susceptibility” value (S. aureus Newman [4]) was “did not affect”. The “effect of overexpression of each protein on sensitivity” value [5] was “no effect”.
For `CN[C@H](CC(C)C)C(=O)N[C@H]1C(=O)N[C@@H](CC(N)=O)C(=O)N[C@H]2C(=O)N[C@H]3C(=O)N[C@H](C(=O)N[C@H](C(=O)O)c4cc(O)cc(O)c4-c4cc3ccc4O)[C@H](O)c3ccc(c(Cl)c3)Oc3cc2cc(c3O[C@@H]2O[C@H](CO)[C@@H](O)[C@H](O)[C@H]2O[C@H]2C[C@](C)(N)[C@H](O)[C@H](C)O2)Oc2ccc(cc2Cl)[C@H]1O` [Van, vancomycin], the “killing speed compared with ChryA” value (S. aureus Newman [6]) was “much slower killing” and the antibiofilm ability [7] was “no antibiofilm ability”.
For `C[C@@H]1O[C@@H]1P(=O)(O)O` [fosfomycin], the “cell wall integrity (TEM)” value (S. aureus USA300) was “severely impaired” and the MIC [8] was 4 µg/mL (≈ 29 µM).
In the case of `CC(=O)O[C@H]1C[C@@]2(C)[C@@H](C[C@@H](O)[C@H]3[C@@]4(C)CC[C@@H](O)[C@@H](C)[C@@H]4CC[C@@]32C)/C1=C(\CCC=C(C)C)C(=O)O` [fusidic acid], the MIC [8] is reported as 0.031 µg/mL (≈ 0.06 µM) and the “effectiveness, ChryA versus fusidic acid” value ([2]; bacterial colonization of wounds on Day 16, fig. S3) is reported as “less effectiveness compared to the low dose of ChryA”.
